# Test results: PubChem BioAssay AID463104 (Sanford-Burnham Center for Chemical Genomics, 2010)
# In all, about 330,000 compounds went through this assay and about 1,100 (0.33%) were called active. The sample holds actives, similar compounds and a random draw of the others, so the mix is not that of the screen. A number with no mark means an inactive call.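 The calls were made as follows: active = versus positive control, 20 µM dose yields 30% or more activation; inactive = the rest.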
# Experiment: IRE1-XBP1 pathway stimulators – cell-based, CHO-XBP1 luciferase reporter, luminescence, uHTS, primary screen (AID 463104);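 also: 100% = tunicamycin at 10 µg/mL and 0% = DMSO only wells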
# Details: IRE1-XBP1 UPR activation, at 20 µM, hits give high values, percent of tunicamycin response, DMSO as zero
# In short: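 Material – CHO cell line with stable XBP1 luciferase reporter · Buffer or medium – F12 plus 10% FBS · Compound – single point, 20 µM final compound, 1% DMSO · Schedule – 16-18 h cell attachment at 37 °C, then 6 h compound exposure · Signal – Steady-Glo luminescence read · Benchmarks – high control tunicamycin 10 µg/mL final, low control DMSO vehicle only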
row,SMILES,activation
1,N#CCC(=O)N/N=C/c1cn(Cc2ccc3ccccc3c2)c2ccccc12,77.3% (active)
2,Cc1noc(C)c1CSCC(=O)N(CCC(C)C)c1c(N)n(Cc2ccccc2)c(=O)[nH]c1=O,-4.01%
3,COc1ccc(S(=O)(=O)N(CC(=O)N/N=C/c2ccccc2C(=O)O)c2ccccc2OC)cc1,-1.28%
4,CCOC(=O)N1CCC(O)(c2cc(C)c(C)cc2C)CC1,0.36%
5,Cc1[nH]c(=O)c(C(=O)/C=C/c2ccccc2)c2c1CCCC2,-0.32%
6,COc1ccc(C2=NN(C(=O)c3ccccc3C(=O)O)C(c3ccccc3O)C2)cc1 (stereo not drawn),-1.79%
7,COc1ccc(CNC(=O)CCC(=O)Nc2nnc(C(C)C)s2)cc1,2.87%
8,O=C(COc1ccc(Cl)cc1)Nc1ccc2oc(=O)ccc2c1,-0.7%
9,Oc1cccc2ccc(/C=C/c3ccc(Br)s3)nc12,54.5% (active)
10,CCN(CC(=O)NCC(=O)Nc1cccc(C)c1C)Cc1ccccc1,-5.66%
11,CCN(CC)C(=O)CSC1c2ccccc2C(=O)N1c1ccccc1 (stereo not drawn),0.81%
12,O=C(COC(=O)/C=C/c1cn(-c2ccccc2)nc1-c1cccnc1)Nc1ccc(Cl)cc1Cl,43.9% (active)
13,CN(C)CCCN(C(=O)c1ccc(S(=O)(=O)N2CCCCCC2)cc1)c1nc2ccc(Br)cc2s1,46.6% (active)
14,CC(C)N(C(=O)[C@H]1C[C@H](CC(=O)NCCC2=CCCCC2)C(=O)N2CCc3c([nH]c4cc(CCC(=O)N(C)C)ccc34)[C@]12C)C(C)C,-2.39%
15,COc1ncnc2c1N=C1CC(C)(C)CC(N)=C1S2,-0.91%
16,COc1cc(NC(=O)c2[nH]cnc2C(N)=O)cc(C(=O)Nc2cccc(C(F)(F)F)c2)c1,-2.27%
17,Cc1ccc(NC(=O)c2cccs2)cc1S(=O)(=O)N(C)C,1.24%
18,O=C(/C=C/c1ccc(N2CCOCC2)cc1)c1ccccc1,2.92%
19,CN(C)C(=O)CCc1ccc2c3c([nH]c2c1)[C@]1(CCc2ccccc2)[C@@H](C(=O)N2CCCCC2)C[C@H](CC(=O)NCCC2=CCCCC2)C(=O)N1CC3,37.8% (active)
20,CC1CCCCC1NC(=O)CN1CCC(O)(c2ccc3c(c2)OCO3)CC1 (stereo not drawn),-2.34%
21,Cc1cccc(C)c1NC(=O)C1(N(C(=O)c2ccccn2)c2ccc(O)cc2)CCCCC1,-2.28%
22,Cc1csc(NC(=O)C2CCCN2C(=O)OCC(C)C)n1 (stereo not drawn),-2.24%
23,COCCN1C(=O)N[C@@H](CCc2ccccc2)[C@H](C(C)=O)[C@H]1C,0.9%
